pKi: −log10 of the molar value.

Test [1] deals with T1, 5-hydroxytryptamine receptor 2A (Homo sapiens, UniProt P28223). Kind of test: Affinity against 5-hydroxytryptamine 2A receptor (K) labeled with [3H]ketanserin.
Test [2] in a line: Receptor selectivity [3H]- ketanserin-labeled receptors versus [125I]- DOI-labeled receptors.
The target of test [3] is T2, 5-hydroxytryptamine receptor 2C (Rattus norvegicus, UniProt P08909).
T2 sequence (P08909 whole entry): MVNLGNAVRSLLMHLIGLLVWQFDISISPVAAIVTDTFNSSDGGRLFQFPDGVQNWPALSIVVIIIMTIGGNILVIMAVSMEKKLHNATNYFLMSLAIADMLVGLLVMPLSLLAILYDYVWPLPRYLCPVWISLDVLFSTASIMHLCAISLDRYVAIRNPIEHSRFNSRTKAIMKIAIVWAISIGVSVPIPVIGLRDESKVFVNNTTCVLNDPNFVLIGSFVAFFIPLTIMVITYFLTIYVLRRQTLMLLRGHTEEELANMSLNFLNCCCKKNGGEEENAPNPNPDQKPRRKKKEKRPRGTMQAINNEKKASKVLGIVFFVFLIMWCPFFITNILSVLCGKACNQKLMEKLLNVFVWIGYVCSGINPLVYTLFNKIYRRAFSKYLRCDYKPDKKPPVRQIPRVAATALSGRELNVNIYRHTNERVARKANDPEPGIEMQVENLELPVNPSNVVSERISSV
The test is described as follows: Affinity against 5-hydroxytryptamine 2C receptor in J1 cells transfected with the rat 5-HT2C gene labeled with [3H]mesulergine. It is filed as cell-based. The procedure, abridged:
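Homogenates of J1 cells carrying the rat 5-HT1C (5-HT2C) gene, labeled with [3H]mesulergine. Competing drug and radioligand incubated at 37 °C for 30 min, then filtered through glass-fiber filters and counted by liquid scintillation. Ki given as mean and SEM of at least two experiments, each done in triplicate.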

Test [4] concerns the target T1, 5-hydroxytryptamine receptor 2A. The test is described as follows: Affinity against 5-hydroxytryptamine 2A receptor (D) labeled with [125I]DOI.
Test [5] can be described thus: The compound evaluated for its receptor selectivity 5-HT2C receptors versus [125I]- DOI- labeled receptors.
The nature of test [6]: The compound evaluated for its receptor selectivity at [125I]- DOI- labeled receptors versus [3H]- ketanserin- labeled receptors,. The procedure, abridged: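 […] 5-HT2A receptors expressed in transfected GF6 cells, labeled in separate assays with [3H]ketanserin or [125I]DOI. Homogenates were incubated with radioligand and competing drug for 30 min at 37 °C, then filtered through glass-fiber filters and counted by liquid scintillation. Ki values are the mean and SEM of at least two experiments, each run in triplicate.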

T1 sequence (P28223 whole entry): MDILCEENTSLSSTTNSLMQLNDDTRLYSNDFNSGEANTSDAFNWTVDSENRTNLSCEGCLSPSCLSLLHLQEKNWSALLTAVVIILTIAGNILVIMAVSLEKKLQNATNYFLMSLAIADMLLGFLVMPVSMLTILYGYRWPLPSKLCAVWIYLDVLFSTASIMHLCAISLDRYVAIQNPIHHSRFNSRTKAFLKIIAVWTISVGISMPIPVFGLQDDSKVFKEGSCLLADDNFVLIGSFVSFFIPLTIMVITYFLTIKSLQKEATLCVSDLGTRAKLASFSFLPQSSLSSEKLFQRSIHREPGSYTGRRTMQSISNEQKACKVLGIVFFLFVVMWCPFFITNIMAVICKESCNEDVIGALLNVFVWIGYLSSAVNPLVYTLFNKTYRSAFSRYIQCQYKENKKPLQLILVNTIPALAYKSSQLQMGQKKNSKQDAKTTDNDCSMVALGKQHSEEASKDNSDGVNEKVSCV

With `COc1ccc2[nH]cc(CCNCc3ccc(Cl)cc3)c2c1`, the pKi was 6.25 in test [1], 5.36 in test [3] and 6.98 in test [4]. Moreover, the figures for the Ratio in test [2] and in test [5] were 5 and 42, respectively.
For `COc1ccc2[nH]cc(CCNCc3ccc(Br)cc3)c2c1` the same measures were 8.28, 7.00, 10.00, 52 and 1000.
For `COc1cc(CCNCc2ccccc2)c(OC)cc1Br`, the results for the pKi in test [1], in test [3] and in test [4] were 7.80, 7.05 and 9.52, respectively. Besides, the Ratio in test [2] came out at 53; in test [5], 300.
Consider `COc1ccc2[nH]cc(CCNCCCCc3ccccc3)c2c1`, for which the pKi is 7.66 in test [1], 5.82 in test [3] and 7.89 in test [4]. For the same compound, the Ratio in test [2] came to 2; in test [5], 115.
The matching figures for `COc1cc(CCNCc2ccc(I)cc2)c(OC)cc1Br`: 7.66, 6.78, 9.40, 55 and 410.
With `COc1ccc(CNCCc2c[nH]c3ccc(OC)cc23)cc1`, the pKi in test [1] is 7.00; in test [3], 5.93; in test [4] it was 7.80. Also, the figures for the Ratio in test [2] and in test [5] were 6 and 74, respectively.
With `CCNCCc1c[nH]c2ccc(OC)cc12`, the pKi in test [1] is 6.03; in test [3] it was 5.57; in test [4], 8.14. For the same compound, the Ratio in test [6] was found to be 130.
With `CNCCc1cc(OC)c(Br)cc1OC`, the results for the pKi in test [1], in test [3] and in test [4] were 6.42, 7.00 and 8.54, respectively. Besides, the values for the Ratio in test [2] and in test [5] were 130 and 34, respectively.
In the case of `COc1cc(CCN(C)C)c(OC)cc1Br`, the pKi is 6.38 in test [1], 6.32 in test [3] and 7.80 in test [4]. The Ratio came out at 26 in test [2] and 30 in test [5].
`COc1cc(CCNCc2ccc(Cl)cc2)c(OC)cc1Br`: the figures for the pKi in test [1], in test [3] and in test [4] were 6.96, 6.15 and 7.82, respectively. Moreover, the results for the Ratio in test [2] and in test [5] were 7 and 48, respectively.
With `COc1cc(CCNCCCCc2ccccc2)c(OC)cc1Br`, the negative logarithm of the Ki (pKi) in test [1] was 7.00; in test [3] it was 6.16; in test [4], 7.57. In addition, the Ratio in test [2] is 4; in test [5], 26.
As for `COc1ccc2[nH]cc(CCNCc3ccc(F)cc3)c2c1`, the values for the pKi in test [1], in test [3] and in test [4] were 6.32, 5.45 and 7.40, respectively. In addition, the results for the Ratio in test [2] and in test [5] were 10 and 88, respectively.
Consider `COc1cc(CCNCc2ccc(Br)cc2)c(OC)cc1Br`, for which the pKi in test [1] is 8.80; in test [3], 7.32; in test [4], 9.40. The Ratio was found to be 4 in test [2] and 120 in test [5].
For `COc1cc(CCNCc2ccc(N)cc2)c(OC)cc1Br`, the pKi in test [1] was 7.30; in test [3], 5.99; in test [4] it was 7.80. Also, the values for the Ratio in test [2] and in test [5] were 3 and 64, respectively.
Take `CCNCCc1cc(OC)c(Br)cc1OC`: the pKi in test [1] is 6.48; in test [3], 5.71; in test [4], 7.40. In addition, the Ratio in test [2] came out at 8; in test [5], 48.
Regarding `COc1ccc2[nH]cc(CCNCc3ccc(N)cc3)c2c1`, the pKi was 6.32 in test [1], 5.17 in test [3] and 6.98 in test [4]. For the same compound, the results for the Ratio in test [2] and in test [5] were 5 and 64, respectively.
As for `COc1ccc2[nH]cc(CCNCc3ccc([N+](=O)[O-])cc3)c2c1`, the figures for the pKi in test [1], in test [3] and in test [4] were 5.37, 5.00 and 6.85, respectively. Moreover, the Ratio stood at 30 in test [2] and 70 in test [5].
Consider `COc1ccc2[nH]cc(CCN3CCCCC3)c2c1`, for which the pKi in test [1] is 6.80; in test [3] it was < 5.00; in test [4] it was 6.64.
Regarding `COc1cc(CCN2CCCCC2)c(OC)cc1Br`, the pKi was 6.05 in test [1], 5.60 in test [3] and 6.81 in test [4]. Besides, the values for the Ratio in test [2] and in test [5] were 6 and 16, respectively.
For the compound `COc1cc(CCNCCCc2ccccc2)c(OC)cc1Br`, the negative logarithm of the Ki (pKi) in test [1] was 7.08; in test [3], 6.51; in test [4], 7.64. Further, the Ratio stood at 4 in test [2] and 13 in test [5].
For the compound `COc1cc(CCNCc2ccc(C)cc2)c(OC)cc1Br`, the pKi in test [1] is 7.64; in test [3], 6.65; in test [4], 7.85. The figures for the Ratio in test [2] and in test [5] were 2 and 16, respectively.
As to `COc1ccc2[nH]cc(CCNCc3ccc(I)cc3)c2c1`, the pKi was 6.40 in test [1], 5.75 in test [3] and 6.92 in test [4]. Besides, the Ratio came to 3 in test [2] and 15 in test [5].
Consider `COc1ccc2[nH]cc(CCNCCCc3ccccc3)c2c1`, for which the pKi was 7.30 in test [1], 6.78 in test [3] and 8.00 in test [4]. Further, the Ratio in test [2] came to 5; in test [5], 16.
With `COc1cc(CCN)c(OC)cc1Br`, the negative logarithm of the Ki (pKi) is 7.47 in test [1] and 9.00 in test [4].
`CNCCc1c[nH]c2ccc(OC)cc12`: the pKi was 6.35 in test [1], 6.08 in test [3] and 8.39 in test [4]. In addition, the Ratio in test [6] was found to be 110.
With `COc1ccc2[nH]cc(CCNCc3ccc(C)cc3)c2c1`, the pKi was 6.96 in test [1], 5.91 in test [3] and 7.52 in test [4]. For the same compound, the results for the Ratio in test [2] and in test [5] were 4 and 40, respectively.
For `COc1ccc(CNCCc2cc(OC)c(Br)cc2OC)cc1` the same measures were 7.80, 6.67, 7.89, 1 and 17.
`COc1cc(CCNCc2ccc(F)cc2)c(OC)cc1Br`: the pKi was 7.52 in test [1], 6.44 in test [3] and 8.47 in test [4]. In addition, the Ratio stood at 7 in test [2] and 80 in test [5].
With `COc1ccc2[nH]cc(CCNCc3ccccc3)c2c1`, the pKi in test [1] was 7.26; in test [3] it was 6.43; in test [4] it was 8.28. Also, the Ratio in test [2] is 10; in test [5] it was 70.
With `COc1cc(CCNCc2ccc([N+](=O)[O-])cc2)c(OC)cc1Br`, the pKi in test [1] is 6.54; in test [3] it was 5.91; in test [4] it was 7.24. The figures for the Ratio in test [2] and in test [5] were 5 and 21, respectively.

The term pKi denotes −log10 of the Ki, conventionally taken in molar units. A high value points to a small Ki.

The values above are taken from ChEMBL document CHEMBL1127846, “Influence of amine substituents on 5-HT2A versus 5-HT2C binding of phenylalkyl- and indolylalkylamines” (J Med Chem, 1994).
